According to ChEMBL document CHEMBL3861952, “Donepezil-like multifunctional agents: Design, synthesis, molecular modeling and biological evaluation” (Eur J Med Chem, 2016):

Tests used:
[1] = target: T1, Amine oxidase [flavin-containing] A (Homo sapiens, UniProt P21397); experiment: Inhibition of human recombinant MAOA using p-tyramine as substrate preincubated for 30 mins followed by substrate addition measured for 1 hr by horse-radish peroxidase/amplex red-based fluorometric method
T1 sequence (P21397 whole entry): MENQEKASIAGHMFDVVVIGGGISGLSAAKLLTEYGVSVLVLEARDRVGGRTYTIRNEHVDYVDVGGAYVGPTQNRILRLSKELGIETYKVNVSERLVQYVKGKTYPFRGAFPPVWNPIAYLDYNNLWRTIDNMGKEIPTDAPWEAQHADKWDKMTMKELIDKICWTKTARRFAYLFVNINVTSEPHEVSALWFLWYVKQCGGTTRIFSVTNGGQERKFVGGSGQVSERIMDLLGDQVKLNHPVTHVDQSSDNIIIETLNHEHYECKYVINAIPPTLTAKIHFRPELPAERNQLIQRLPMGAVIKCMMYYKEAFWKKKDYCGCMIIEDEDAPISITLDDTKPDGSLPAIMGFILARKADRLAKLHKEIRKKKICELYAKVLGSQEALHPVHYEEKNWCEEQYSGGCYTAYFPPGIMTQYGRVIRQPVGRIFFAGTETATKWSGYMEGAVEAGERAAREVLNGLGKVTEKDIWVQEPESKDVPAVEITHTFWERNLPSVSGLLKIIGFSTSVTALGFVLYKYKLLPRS

[2] = target: T2, Cholinesterase (Homo sapiens, UniProt P06276); experiment: Inhibition of human recombinant BuChE expressed in HEK293 cells using S-butyrylthiocholine iodide as substrate preincubated for 30 mins followed by substrate addition measured after 30 mins by Ellman's method
T2 sequence (P06276 whole entry): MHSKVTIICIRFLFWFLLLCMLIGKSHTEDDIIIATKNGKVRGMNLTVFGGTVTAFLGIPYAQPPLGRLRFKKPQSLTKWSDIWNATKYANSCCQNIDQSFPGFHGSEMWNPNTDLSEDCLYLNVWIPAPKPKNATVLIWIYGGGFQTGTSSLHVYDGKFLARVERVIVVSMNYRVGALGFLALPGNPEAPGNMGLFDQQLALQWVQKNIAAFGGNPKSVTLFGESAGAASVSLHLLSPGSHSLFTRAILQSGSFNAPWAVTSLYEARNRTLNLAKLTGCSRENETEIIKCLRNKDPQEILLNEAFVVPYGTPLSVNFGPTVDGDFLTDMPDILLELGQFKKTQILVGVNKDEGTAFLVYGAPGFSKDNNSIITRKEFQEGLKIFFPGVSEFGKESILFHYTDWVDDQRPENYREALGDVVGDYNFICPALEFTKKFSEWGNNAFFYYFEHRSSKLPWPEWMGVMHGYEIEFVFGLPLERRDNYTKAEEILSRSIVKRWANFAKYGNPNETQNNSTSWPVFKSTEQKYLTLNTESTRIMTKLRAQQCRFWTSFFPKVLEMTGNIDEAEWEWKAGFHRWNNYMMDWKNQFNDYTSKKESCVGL
In short: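 Ellman assay in 0.1 M phosphate buffer pH 8.0 with 0.05 U/mL BuChE and 0.35 mM DTNB. Serial inhibitor dilutions pre-incubated 30 min at 37 °C, then 0.5 mM S-butyrylthiocholine iodide (final) added. Reaction followed at least 30 min at 405 nm. IC50 from dose-response curves; mean ± S.E.M., at least three experiments in triplicate.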

[3] = target: T3, Amine oxidase [flavin-containing] B (Homo sapiens, UniProt P27338); experiment: Inhibition of human recombinant MAOB using p-tyramine as substrate preincubated for 30 mins followed by substrate addition measured for 1 hr by horse-radish peroxidase/amplex red-based fluorometric method
T3 sequence (P27338 whole entry): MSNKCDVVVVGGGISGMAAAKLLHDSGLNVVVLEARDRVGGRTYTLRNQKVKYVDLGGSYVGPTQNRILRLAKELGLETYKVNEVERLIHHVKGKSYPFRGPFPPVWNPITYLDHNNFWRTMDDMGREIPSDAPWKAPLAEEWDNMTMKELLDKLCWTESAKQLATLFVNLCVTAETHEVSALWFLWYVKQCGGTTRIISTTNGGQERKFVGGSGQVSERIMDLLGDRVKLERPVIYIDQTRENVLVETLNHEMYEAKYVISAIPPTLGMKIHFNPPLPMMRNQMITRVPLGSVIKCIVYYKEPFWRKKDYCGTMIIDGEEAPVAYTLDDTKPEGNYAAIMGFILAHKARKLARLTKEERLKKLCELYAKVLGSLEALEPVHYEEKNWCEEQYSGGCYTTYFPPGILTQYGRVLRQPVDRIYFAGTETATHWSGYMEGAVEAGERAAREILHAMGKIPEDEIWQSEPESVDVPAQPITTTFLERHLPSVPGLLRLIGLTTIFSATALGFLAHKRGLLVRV

[4] = target: T4, Acetylcholinesterase (Homo sapiens, UniProt P22303); experiment: Inhibition of human recombinant AChE expressed in HEK293 cells using acetylthiocholine iodide as substrate preincubated for 30 mins followed by substrate addition measured after 30 mins by Ellman's method
T4 sequence (P22303 whole entry): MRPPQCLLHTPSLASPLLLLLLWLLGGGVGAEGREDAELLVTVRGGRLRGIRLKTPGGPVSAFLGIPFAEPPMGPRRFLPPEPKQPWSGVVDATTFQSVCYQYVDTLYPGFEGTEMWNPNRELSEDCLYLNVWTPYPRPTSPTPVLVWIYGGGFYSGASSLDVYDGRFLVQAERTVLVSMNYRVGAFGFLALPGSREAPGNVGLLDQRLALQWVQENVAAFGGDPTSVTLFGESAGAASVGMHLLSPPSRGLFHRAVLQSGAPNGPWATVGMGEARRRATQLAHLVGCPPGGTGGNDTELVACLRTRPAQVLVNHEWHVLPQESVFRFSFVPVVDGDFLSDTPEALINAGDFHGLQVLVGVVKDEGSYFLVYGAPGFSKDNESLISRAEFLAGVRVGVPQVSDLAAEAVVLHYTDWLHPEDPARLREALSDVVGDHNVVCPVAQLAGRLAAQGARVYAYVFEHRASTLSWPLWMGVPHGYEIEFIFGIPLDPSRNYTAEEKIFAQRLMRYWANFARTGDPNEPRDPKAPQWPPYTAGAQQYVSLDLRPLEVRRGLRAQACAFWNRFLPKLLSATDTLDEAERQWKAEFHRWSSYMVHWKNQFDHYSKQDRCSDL

[5] = target: T1, Amine oxidase [flavin-containing] A; experiment: Inhibition of human recombinant MAOA using p-tyramine as substrate measured for 1 hr by horse-radish peroxidase/amplex red-based fluorometric method
In short: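 Human recombinant MAO-A (360 mU/mL) pre-incubated 30 min at 37 °C with serial inhibitor dilutions. Reaction started with 1 mM p-tyramine, 40 U/mL HRP and 25 μM Amplex UltraRed (final) in 0.25 mM sodium phosphate pH 7.4. Resorufin fluorescence (ex 530/em 590) read continuously ≥1 h. Water controls, no-substrate blanks. IC50 from dose-response curves; mean ± S.E.M., ≥3 experiments in triplicate.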

[6] = target: T4, Acetylcholinesterase; experiment: Mixed-type inhibition of human recombinant AChE expressed in HEK293 cells using acetylthiocholine iodide as substrate preincubated for 30 mins followed by substrate addition measured after 30 mins by Lineweaver-Burk plot analysis
[7] = target: T1, Amine oxidase [flavin-containing] A; experiment: Inhibition of human recombinant MAOA using p-tyramine as substrate preincubated for 180 mins followed by substrate addition measured for 1 hr by horse-radish peroxidase/amplex red-based fluorometric method
In short: (§1)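 Time-dependent series: hrMAO-A pre-incubated with increasing inhibitor concentrations for varied times (0–240 min) before addition of p-tyramine. Fluorometric HRP/Amplex UltraRed read-out as in the standard assay (1 mM p-tyramine, pH 7.4 phosphate, ex 530/em 590). IC50 derived from a dose-response curve at each pre-incubation time.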

[8] = Metal chelating activity of the compound assessed as compound-Cu2+ complex formation at 10 uM after 5 mins by UV-Vis spectrophotometric method; type: physicochemical
In short: (§2)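 Run in distilled water at room temperature: UV-Vis spectra (220–300 nm, 1 cm quartz) of 10 μM compound with CuSO4 or ZnSO4 at 1–5 μM. Complexation followed at 262 nm. Stoichiometry by Job's method: 21 mixtures, total concentration 10 μM, proportions varied 0–100%.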

[9] = Metal chelating activity of the compound assessed as compound-Zn2+ complex formation at 10 uM after 15 hrs by UV-Vis spectrophotometric method; type: physicochemical; in short: as §2
[10] = target: T1, Amine oxidase [flavin-containing] A; experiment: Inhibition of human recombinant MAOA using p-tyramine as substrate preincubated for 60 mins followed by substrate addition measured for 1 hr by horse-radish peroxidase/amplex red-based fluorometric method; in short: as §1
[11] = target: T1, Amine oxidase [flavin-containing] A; experiment: Inhibition of human recombinant MAOA using p-tyramine as substrate preincubated for 120 mins followed by substrate addition measured for 1 hr by horse-radish peroxidase/amplex red-based fluorometric method; in short: as §1
[12] = target: T1, Amine oxidase [flavin-containing] A; experiment: Inhibition of human recombinant MAOA using p-tyramine as substrate preincubated for 240 mins followed by substrate addition measured for 1 hr by horse-radish peroxidase/amplex red-based fluorometric method; in short: as §1
[13] = target: T1, Amine oxidase [flavin-containing] A; experiment: Inhibition of human recombinant MAOA using p-tyramine as substrate preincubated for 15 mins followed by substrate addition measured for 1 hr by horse-radish peroxidase/amplex red-based fluorometric method; in short: as §1
[14] = target: T2, Cholinesterase; experiment: Mixed-type inhibition of human recombinant BuChE expressed in HEK293 cells using S-butyrylthiocholine iodide as substrate preincubated for 30 mins followed by substrate addition measured after 30 mins by Lineweaver-Burk plot analysis

## C#CCN(Cc1ccc(O)c2ncccc12)C(C#N)CCC1CCN(Cc2ccccc2)CC1 (centres undefined)
[1]
  IC50: 6.7 µM
[2]
  IC50: 2.1 µM
[3]
  IC50: 11.8 µM
[4]
  IC50: 0.35 µM

## C#CCN(CCC1CCN(Cc2ccccc2)CC1)Cc1ccc2cccc(O)c2n1
[1]
  IC50: 35.6 µM
[2]
  IC50: 0.079 µM
[3]
  IC50: > 100 µM
[4]
  IC50: 4.1 µM

## C#CCN(Cc1ccc2cccc(O)c2n1)C(C#N)C1CCN(Cc2ccccc2)CC1 (centres undefined)
[1]
  IC50: 10.2 µM
[2]
  IC50: 0.03 µM
[3]
  IC50: > 100 µM
[4]
  IC50: 64.2 µM

## C#CCN(Cc1ccc2cccc(O)c2n1)C(C#N)CCC1CCN(Cc2ccccc2)CC1 (centres undefined)
[5]
  IC50: 187 µM
[1]
  IC50: 6.2 to 10.1 µM
[6]
  Ki: 0.0149 µM
[7]
  IC50: 1.6 µM
[8]
  Activity: Active
[9]
  Activity: Active
[10]
  IC50: 3.8 µM
[11]
  IC50: 1.9 µM
[12]
  IC50: 1.1 µM
[2]
  IC50: 0.039 µM
  Ki: 0.052 µM
[3]
  IC50: > 100 µM
[13]
  IC50: 20.8 µM
[14]
  Ki: 0.0525 µM
[4]
  IC50: 0.029 µM
  Ki: 0.015 µM

## C#CCN(Cc1ccc2cccc(O)c2n1)CC1CCN(Cc2ccccc2)CC1
[1]
  IC50: 46.5 µM
[2]
  IC50: 0.064 µM
[3]
  IC50: > 100 µM
[4]
  IC50: 9.7 µM

## C#CCN(CCCC1CCN(Cc2ccccc2)CC1)Cc1ccc2cccc(O)c2n1
[1]
  IC50: 37 µM
[2]
  IC50: 0.023 µM
[3]
  IC50: > 100 µM
[4]
  IC50: 1.5 µM

## C#CCN(Cc1ccc2cccc(O)c2n1)C(C#N)CC1CCN(Cc2ccccc2)CC1 (centres undefined)
[1]
  IC50: 12.2 µM
[2]
  IC50: 0.002 µM
[3]
  IC50: > 100 µM
[4]
  IC50: 3.3 µM

## C#CCN(C)CCCOc1ccc(Cl)cc1Cl [CLORGILINE]
[2]
  IC50: > 500 µM
[4]
  IC50: > 500 µM

## C#CCN(C)[C@H](C)Cc1ccccc1 [SELEGILINE]
[2]
  IC50: > 500 µM
[4]
  IC50: > 500 µM
